Assay results as given in ChEMBL document CHEMBL4130594 (ACS Med Chem Lett, 2017).

Key:
DU-145 [1] = test: Cytotoxicity against human DU145 cells incubated for 2 hrs under normoxic condition measured after 72 hrs by Alamar blue assay; format: functional, cell-based
Procedure, shortened: (§1)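 DU145 and PC-3 cells exposed 2 h under hypoxia (N2) or normoxia (air). IC50 determined. Mean ± SEM of two or more independent experiments, each in quintuplicate.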

DU-145 [2] = test: Cytotoxicity against human DU145 cells incubated for 2 hrs under hypoxic condition measured after 72 hrs by Alamar blue assay; format: functional, cell-based; procedure, shortened: as §1
PC-3 [3] = test: Cytotoxicity against human PC3 cells incubated for 2 hrs under normoxic condition measured after 72 hrs by Alamar blue assay; format: functional, cell-based; procedure, shortened: as §1
PC-3 [4] = test: Cytotoxicity against human PC3 cells incubated for 2 hrs under hypoxic condition measured after 72 hrs by Alamar blue assay; format: functional, cell-based; procedure, shortened: as §1
PC-3 [5] = test: Selectivity index, ratio of IC50 for human PC3 cells under normoxic condition to IC50 for human PC3 cells under hypoxic condition; format: functional
Procedure, shortened: (§2)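 Hypoxia cytotoxicity ratio = IC50(air)/IC50(N2), from IC50 values after 2 h exposure of DU145 or PC-3 cells. Based on two or more independent experiments in quintuplicate.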

DU-145 [6] = test: Selectivity index, ratio of IC50 for human DU145 cells under normoxic condition to IC50 for human DU145 cells under hypoxic condition; format: functional; procedure, shortened: as §2
[7] = 1-octanol/phosphate buffered saline distribution coefficient, log D of the compound at 400000 cpm at pH 7.4 by gamma counting method; format: physicochemical
[8] = Drug uptake in human PC3 cells at 100000 cpm preincubated for 2 hrs measured up to 8 hrs under hypoxic condition by gamma counting analysis; format: ADME, cell-based; conditions: pc-3, 8 h
[9] = Drug uptake in human PC3 cells at 100000 cpm preincubated for 2 hrs measured up to 8 hrs under normoxic condition by gamma counting analysis; format: ADME, cell-based; conditions: pc-3, 8 h
[10] = Drug uptake in human DU145 cells at 100000 cpm preincubated for 2 hrs measured up to 8 hrs under normoxic condition by gamma counting analysis; format: ADME, cell-based; conditions: du-145, 8 h
[11] = Drug uptake in human DU145 cells at 100000 cpm preincubated for 2 hrs measured up to 8 hrs under hypoxic condition by gamma counting analysis; format: ADME, cell-based; conditions: du-145, 8 h

Question: Which IC50 (DU-145 [1]) does the source give for `Cn1c(COP(=O)(NCCBr)NCCBr)cnc1[N+](=O)[O-]` [EVOFOSFAMIDE] here?
Answer: 842 µM

Question: And the IC50 (DU-145 [2])?
Answer: 4.14 µM

Question: What about the IC50 (PC-3 [3]) of the same compound?
Answer: 687 µM

Question: And the IC50 (PC-3 [4])?
Answer: 6.49 µM

Question: And the “Ratio IC50” value (PC-3 [5])?
Answer: 106

Question: What about the “Ratio IC50” value (DU-145 [6]) of the same compound?
Answer: 203

Question: For `Cn1c(COP(=O)(N(CCBr)Cc2cn(Cc3ccccc3)nn2)N(CCBr)Cc2nnn(Cc3ccccc3)c2[125I])cnc1[N+](=O)[O-]` (stereo unspecified), which logD [7] is on record?
Answer: 0.55

Question: And the Drug uptake [8]?
Answer: 4%

Question: What about the Drug uptake [9] of the same compound?
Answer: 2%

Question: And the Drug uptake [10]?
Answer: 2%

Question: And the Drug uptake [11]?
Answer: 4%
